From ChEMBL document CHEMBL1153806, “Preclinical efficacy of a carboxylesterase 2-activated prodrug of doxazolidine” (J Med Chem, 2009)
The source made the active and inactive calls. The calls are words filed in the database; no cut-off is given here.

Assays:
[1] = test system: NCI-H1435; assay: Antitumor activity against human NCI-H1435 cells expressing CES2 gene xenografted in athymic nude mouse assessed as reduction in tumor size at 2.5 mg/kg, iv administered on day 7, 14 and 21 after tumor implantation; format: functional, organism-based; parameters: dose 2.5 mg/kg
Procedure, shortened: (§1)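 Athymic nude females, 4–6 weeks old, given ~2 × 10⁶ H1435 cells s.c. in the left flank on day 0; 10 mice/group. I.v. tail-vein doses (Dox-equivalent mg/kg) in 5% DMSO/95% D5W on days 7, 14 and 21, with all groups retreated on days 56, 63 and 70; vehicle controls. Caliper volume π × short² × long/6. Cube roots analysed with day-7 size as baseline covariate, by period.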

[2] = test system: Mus musculus; assay: Toxicity in athymic nude mouse xenografted with human NCI-H1435 cells expressing CES2 gene assessed as lipid […] in hepatocytes administered with six iv injection of 3 to 4 mg/kg by hematoxylin/eosin staining-based microscopy; format: organism-based, Hepatocyte; parameters: dose 3-4 mg/kg, route intravenous
Procedure, shortened: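 Female athymic nude mice, 4–6 weeks old, 10 per group. About 2 × 10⁶ H1435 cells were implanted s.c. into the left flank. I.v. tail-vein doses (Dox-equivalent) were given on days 7, 14, 21, 56, 63 and 70 in 5% DMSO/95% D5W. At sacrifice, organs were fixed in 10% formalin for 24 h and paraffin-embedded. Sections were cut at 4 µm and stained with hematoxylin/eosin for microscopy.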

[3] = test system: Mus musculus; assay: Toxicity in athymic nude mouse xenografted with human NCI-H1435 cells expressing CES2 gene assessed as appearance of fibrotic damage in heart tissue administered with six iv injection of 2.5 mg/kg by hematoxylin/eosin staining-based microscopy; format: organism-based; parameters: dose 2.5 mg/kg, route intravenous; conditions: in vivo
Procedure, shortened: (§2)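 Hearts and livers taken from the H1435 nude-mouse study (six i.v. injections) after CO₂/cervical dislocation. Fixed in 10% formalin for 24 h, paraffin-embedded, and cut at 4 µm. Slides deparaffinized in xylene and ethanol, stained with Mayer's hematoxylin for 2 min, blued in 1% ammonium hydroxide, and counterstained with eosin for 30 s. Examined by light microscopy.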

[4] = test system: Mus musculus; assay: Toxicity in athymic nude mouse xenografted with human NCI-H1435 cells expressing CES2 gene assessed as uniformity in punktate staining pattern of hepatocytes administered with six iv injection of 2.5 mg/kg by hematoxylin/eosin staining-based microscopy; format: organism-based, Hepatocyte; parameters: dose 2.5 mg/kg, route intravenous; procedure, shortened: as §2
[5] = test system: Mus musculus; assay: Toxicity in NOD/SCID mouse xenografted with human HepG2 cells expressing CES2 gene assessed as occurrence of diarrhea at 3 mg/kg, iv administered on day 7, 14 and 21 after tumor implantation; format: organism-based; parameters: dose 3 mg/kg, route intravenous; conditions: in vivo
[6] = test system: Mus musculus; assay: Toxicity in athymic nude mouse xenografted with human NCI-H1435 cells expressing CES2 gene assessed as vacuolar degeneration of kidney tissue administered with six iv injection of 2.5 mg/kg by hematoxylin/eosin staining-based microscopy; format: organism-based; parameters: dose 2.5 mg/kg, route intravenous; conditions: in vivo
Procedure, shortened: (§3)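 Kidney and ileum taken from the H1435 nude-mouse study (six i.v. injections). Formalin-fixed for 24 h, paraffin-embedded, and cut into 4 µm sections. Sections deparaffinized in xylene, rehydrated through an ethanol series, stained in Harris hematoxylin for 50 s with eosin, then dehydrated and mounted. Morphology assessed by microscopy.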

[7] = test system: Mus musculus; assay: Toxicity in athymic nude mouse xenografted with human NCI-H1435 cells expressing CES2 gene assessed as occurrence of diarrhea at 3 to 4 mg/kg, iv administered on day 7, 14 and 21 after tumor implantation; format: organism-based; parameters: dose 3-4 mg/kg, route intravenous; conditions: in vivo
[8] = test system: Mus musculus; assay: Toxicity in athymic nude mouse xenografted with human NCI-H1435 cells expressing CES2 gene assessed as occurrence of fatty liver administered with six iv injection of 2.5 mg/kg by hematoxylin/eosin staining-based microscopy; format: organism-based; parameters: dose 2.5 mg/kg, route intravenous; conditions: in vivo; procedure, shortened: as §2
[9] = Toxicity in NOD/SCID mouse xenografted with human HepG2 cells expressing CES2 gene assessed as mortality rate at 3 mg/kg, iv administered on day 7, 14 and 21 after tumor implantation; format: organism-based; parameters: dose 3 mg/kg, route intravenous; conditions: in vivo, read-out: Activity
Procedure, shortened: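 Female NOD/SCID mice, 4–6 weeks old, 10 per group. About 1.5 × 10⁷ N-Hep G2 cells were injected s.c. into the left flank. Tail-vein i.v. dosing (mg/kg Dox-equivalent weight) was given on days 7, 14 and 21. Vehicle was 5% DMSO/95% D5W, and controls received vehicle only. Body weight was measured weekly over the first 5 weeks. Survival was followed to study end.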

[10] = test system: NCI-H1435; assay: Antitumor activity against human NCI-H1435 cells expressing CES2 gene xenografted in athymic nude mouse assessed as slowing of tumor growth at 2.5 mg/kg, iv administered as three weekly infusion from day 21 to 56 after tumor implantation; format: functional, organism-based; parameters: dose 2.5 mg/kg; procedure, shortened: as §1
[11] = test system: NCI-H1435; assay: Antitumor activity against human NCI-H1435 cells expressing CES2 gene xenografted in pentyl PABC-doxazolidine-pretreated athymic nude mouse assessed as inhibition of tumor growth at 2.5 mg/kg, iv administered on day 63 after tumor implantation; format: functional, organism-based; parameters: dose 2.5 mg/kg; procedure, shortened: as §1
[12] = test system: Mus musculus; assay: Toxicity in athymic nude mouse xenografted with human NCI-H1435 cells expressing CES2 gene assessed as myofibril disorganization and vacuolization of heart tissue administered with six iv injection of 2.5 mg/kg by hematoxylin/eosin staining-based microscopy; format: organism-based; parameters: dose 2.5 mg/kg, route intravenous; conditions: in vivo; procedure, shortened: as §2
[13] = test system: NCI-H1435; assay: Antitumor activity against human NCI-H1435 cells expressing CES2 gene xenografted in pentyl PABC-doxazolidine-pretreated athymic nude mouse assessed as inhibition of tumor growth at 2.5 mg/kg, iv administered on day 70 after tumor implantation; format: functional, organism-based; parameters: dose 2.5 mg/kg; procedure, shortened: as §1
[14] = test system: Mus musculus; assay: Toxicity in athymic nude mouse xenografted with human NCI-H1435 cells expressing CES2 gene assessed as occurrence of cardiomyocyte necrosis administered with six iv injection of 2.5 mg/kg by hematoxylin/eosin staining-based microscopy; format: organism-based; parameters: dose 2.5 mg/kg, route intravenous; conditions: in vivo; procedure, shortened: as §2
[15] = test system: Mus musculus; assay: Toxicity in athymic nude mouse xenografted with human NCI-H1435 cells expressing CES2 gene at 3 to 4 mg/kg, iv administered on day 7, 14 and 21 after tumor implantation; format: organism-based; parameters: dose 3-4 mg/kg, route intravenous; conditions: in vivo
[16] = test system: Mus musculus; assay: Toxicity in athymic nude mouse xenografted with human NCI-H1435 cells expressing CES2 gene assessed as inflammatory cell infiltration in ileum administered with six iv injection of 2.5 mg/kg by hematoxylin/eosin staining-based microscopy; format: organism-based; parameters: dose 2.5 mg/kg, route intravenous; conditions: in vivo; procedure, shortened: as §3
[17] = test system: Mus musculus; assay: Toxicity in athymic nude mouse xenografted with human NCI-H1435 cells expressing CES2 gene assessed as vacuolar damage in ileum administered with six iv injection of 2.5 mg/kg by hematoxylin/eosin staining-based microscopy; format: organism-based; parameters: dose 2.5 mg/kg, route intravenous; conditions: in vivo; procedure, shortened: as §3
[18] = test system: NCI-H1435; assay: Antitumor activity against human NCI-H1435 cells expressing CES2 gene xenografted in athymic nude mouse assessed as inhibition of tumor growth at 2.5 mg/kg, iv administered on day 7, 14 and 21 after tumor implantation; format: functional, organism-based; parameters: dose 2.5 mg/kg; procedure, shortened: as §1
[19] = test system: NCI-H1435; assay: Antitumor activity against human NCI-H1435 cells expressing CES2 gene xenografted in pentyl PABC-doxazolidine-pretreated athymic nude mouse assessed as inhibition of tumor growth at 2.5 mg/kg, iv administered on day 56 after tumor implantation; format: functional, organism-based; parameters: dose 2.5 mg/kg; procedure, shortened: as §1
[20] = test system: HepG2; assay: Antitumor activity against human HepG2 cells expressing CES2 gene xenografted in NOD/SCID mouse assessed as inhibition of tumor growth at 4 to 5 mg/kg, iv administered on day 7, 14 and 21 after tumor implantation; format: functional, organism-based
Procedure, shortened: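 NOD/SCID females, 4–6 weeks old, each given ~1.5 × 10⁷ N-Hep G2 cells s.c. in the left flank; 10 mice/group. Dosed i.v. by tail vein on days 7, 14 and 21, in mg/kg Dox-equivalent, from DMSO diluted into D5W (5% DMSO/95% D5W), 100 µL/mouse. Vehicle-only controls. The 3 mg/kg group was redosed at 5 mg/kg on days 45 and 52. Tumor volume (π × short diameter² × long diameter/6) measured weekly.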

Compound	Activity [1]	Activity [2]	Activity [3]	Activity [4]	Activity [5]	Activity [6]	Activity [7]	Activity [8]	mortality [9] [%]	Activity [10]	inhibition [11]	Activity [12]	inhibition [13]	Activity [14]	Activity [15]	Activity [16]	Activity [17]	inhibition [18]	inhibition [19]	inhibition [20]
COc1cccc2c1C(=O)c1c(O)c3c(c(O)c1C2=O)C[C@@](O)(C(=O)CO)C[C@@H]3O[C@H]1C[C@H](N)[C@H](O)[C@H](C)O1 [DOXORUBICIN]	Active	Toxic	Toxic	Non-toxic	Non-toxic	Toxic	Non-toxic	Non-toxic	70	Active	inactive	Toxic	inactive	Toxic	Non-toxic	Non-toxic	Non-toxic	Active	inactive	Active
COc1cccc2c1C(=O)c1c(O)c3c(c(O)c1C2=O)C[C@@](O)(C(=O)CO)C[C@@H]3O[C@H]1C[C@@H]2NCO[C@@H]2[C@H](C)O1 [DOXAZOLIDINE]	–	Toxic	–	–	–	–	–	–	–	–	–	–	–	–	–	–	–	–	–	–
